Screening data from PubChem BioAssay.
Hits are enriched below; roughly 2.1% of the tested compounds scored in any of these assays.
zfTRPN1 agonist = zebrafish TRPN1 channel agonists, primary screen, cell-based, HEK293, calcium fluorescence; 220,000 compounds, 0.18% hits; AID 1424, 2008; transient receptor potential cation channel N1 (TRPN1/NompC), Danio rerio; HEK293 zebrafish TRPN1-YFP, Fluo-8 calcium fluorescence; 100% = response to 87 µM carbachol; activation, % at 3 µM;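 active means activation above its plate's cutoff, the mean activation of test wells on that plate plus 3 SD, cut at about 19% in these data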;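 further: 0% = DMSO alone and 100% = 87 µM carbachol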
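Material: zebrafish TRPN1-YFP in HEK293 cells; Doses: single test compound dose, 3 µM nominal, 0.3% DMSO; Timing: dye loading 1 h at 37 °C, then 30 min room temperature; Technique: intracellular calcium fluorescence with Fluo-8; Benchmarks: high carbachol 87 µM, low DMSO alone.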
IMP-1 inh = IMP-1 metallo-beta-lactamase inhibitors, primary screen, biochemical, epi-absorbance readout, Pseudomonas aeruginosa enzyme. metallo-beta-lactamase IMP-1 (Pseudomonas aeruginosa). purified IMP-1, nitrocefin hydrolysis, epi-absorbance fluorescence. inhibition, % at 5.6 µM. 290,000 compounds, 0.45% hits;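 active means inhibition above the mean plus 3 SD of all compounds in the same screening run, cut at about 4.5% in these data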;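 further: 0% = IMP-1 with DMSO and 100% = DMSO wells lacking enzyme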
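Assay system: purified recombinant IMP-1 beta-lactamase. Input: IMP-1 0.2 nM before substrate addition. Buffer or medium: Zinc- and detergent-supplemented HEPES buffer, pH 7.1. Schedule: 25 °C, 15 min preincubation, 25 min reaction. Signal: Epi-absorbance fluorescence, 480 nm excitation, 530 nm emission. Evaluation: percent inhibition from optical density relative to buffer-blank wells.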
VIM-2 inh = VIM-2 metallo-beta-lactamase inhibitors, primary screen, biochemical, epi-absorbance readout, Pseudomonas aeruginosa enzyme. 290,000 compounds, 0.89% hits. AID 1527, 2009. purified VIM-2, nitrocefin hydrolysis, epi-absorbance fluorescence. inhibition, % at 5.6 µM;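 active means inhibition above the mean of all tested compounds plus 3 SD, cutoff set per screening run, cut at about 7.5% in these data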;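 further: red hydrolysis product quenches plate fluorescence so inhibitors raise well fluorescence; 0% = enzyme with DMSO and 100% = DMSO without enzyme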
CRFR2-BP antag = antagonists of CRF-BP/CRF-R2 complex, primary screen, cell-based, HEK293, calcium dye fluorescence, uHTS. CRF-induced calcium fluorescence. inhibition, % at 11.8 µM. 350,000 compounds, 0.59% hits;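 active means inhibition of the ligand-induced calcium signal above about 50% at the single tested concentration, limit read from the data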
CRFBP-R2 agonist = agonists of CRF-BP/CRF-R2 complex, primary screen, cell-based, HEK293, calcium dye fluorescence, uHTS; CRF-binding protein / CRF receptor 2 complex (human); calcium dye fluorescence (FLIPR); percent of saturating CRF peptide response; activation, % at 13.2 µM; 350,000 compounds, 0.46% hits; AID 588473, 2011;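 active means activation of at least 50%, plus an integration ratio under a set limit after plate pattern correction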;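 further: plate controls were neutral control wells without compound for no effect and CRF at EC100 for full effect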
TRPML3 ag = human TRPML3 channel agonists, primary screen, cell-based, HEK293 TRPML3-YFP, Fluo-8 calcium fluorescence, 3 µM | 100% = the carbachol control signal | AID 1448, 2008 | 220,000 compounds, 0.29% hits | activation, % at 3 µM;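 active means activation above its plate's cutoff, the mean activation of the plate's test wells plus 3 SD, cut at about 12% in these data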;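 further: 0% = DMSO only wells and 100% = carbachol wells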
Target sequence (Q8TDD5 whole entry, looked up): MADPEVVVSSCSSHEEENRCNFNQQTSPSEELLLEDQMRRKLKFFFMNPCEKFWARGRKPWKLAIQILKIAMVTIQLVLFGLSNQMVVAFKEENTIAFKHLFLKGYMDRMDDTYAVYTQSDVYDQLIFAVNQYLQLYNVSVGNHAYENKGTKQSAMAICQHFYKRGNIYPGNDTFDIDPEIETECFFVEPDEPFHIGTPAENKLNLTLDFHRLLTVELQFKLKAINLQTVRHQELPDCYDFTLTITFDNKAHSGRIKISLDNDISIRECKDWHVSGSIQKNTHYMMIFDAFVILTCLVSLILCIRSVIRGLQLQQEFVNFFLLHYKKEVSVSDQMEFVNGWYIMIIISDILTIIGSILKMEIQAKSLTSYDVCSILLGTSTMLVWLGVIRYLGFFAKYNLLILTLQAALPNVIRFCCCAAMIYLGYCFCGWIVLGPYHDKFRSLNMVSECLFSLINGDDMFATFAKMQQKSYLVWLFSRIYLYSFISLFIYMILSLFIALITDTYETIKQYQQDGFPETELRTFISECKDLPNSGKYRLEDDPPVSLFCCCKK
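Test system – HEK293 line with stable expression of human TRPML3-YFP channel · Control set – carbachol 87 µM final as high control (100%), DMSO as low control (0%) · Signal – Fluo-8 calcium dye fluorescence, ex 470-495, em 515-575 nm · Incubation – 1-h 37 °C dye load, 5-s basal, 120-s post-compound reads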
TRPN1 counter = zebrafish TRPN1 channel agonists, counter-screen for TRPML3 agonist project, cell-based, HEK293 TRPN1-YFP, Fluo-8 calcium | shares compounds with TRPML3 ag | Fluo-8 calcium fluorescence; scaled: carbachol wells 100%, DMSO wells 0% | AID 1525, 2009 | activation, % at 3 µM | 310 compounds, 10% hits;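 active means mean activation over replicates above a set limit taken from the earlier TRPN1 channel primary screen, cut at about 19% in these data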;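 further: 100% = carbachol and 0% = 0.3% DMSO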
TRPML3 ag conf = human TRPML3 channel agonists, confirmation, cell-based, HEK293 TRPML3-YFP, Fluo-8 calcium, triplicate. Fluo-8 calcium fluorescence; 100% set by carbachol, 0% by DMSO. AID 1526, 2009. shares compounds with TRPML3 ag. 310 compounds, 80% hits. activation, % at 3 µM;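 active means activation above a set limit derived from the earlier primary screen, cut at about 12% in these data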
Active calls of the source: *; nt = not tested or not shown.

SMILES	zfTRPN1 agonist	IMP-1 inh	VIM-2 inh	CRFR2-BP antag	CRFBP-R2 agonist	TRPML3 ag	TRPN1 counter	TRPML3 ag conf
Cc1ccc(C(=O)NNC(=S)NC(=O)c2ccco2)cc1	17.7	-4.5	-4.6	35.4	96.6*	28.5*	39.5*	36.2*
Cc1ccc(CNc2ccc3c(c2)ncn3C(C)C)cc1	13.0	-2.4	-0.4	-46.5	61.4*	36.2*	36.1*	29.1*
O=C1CCC(=O)N1c1ccccc1OS(=O)(=O)c1ccccc1	nt	-2.6	-2.0	-1.5	-0.8	nt	nt	nt
COc1ccc(-c2cn(CCC(=O)NCc3ccc(C)cc3)c(CCN)n2)cc1	nt	nt	nt	3.5	0.5	nt	nt	nt
CSC1=NC(=O)/C(=C\c2cccc3ccccc23)S1	-1.3	-1.3	-1.2	-18.0	2.2	0.9	nt	nt
CCCCN(CC)S(=O)(=O)N1CCC(C(=O)NCCCN2CCOCC2)CC1	0.9	6.6*	-1.4	15.5	-1.6	0.8	nt	nt
Fc1ccc(Nc2nnc(C(F)(F)F)s2)cc1Cl	18.5	-4.3	-4.3	14.3	19.8	16.7*	15.5	9.1
O=S(=O)(Oc1ccccc1N1CCCCC1)c1ccccc1	-0.8	-1.2	-0.5	-5.0	-0.2	12.8*	-1.3	13.5*
CCCc1ccc(C(=O)NNC(=O)c2ccc(Br)cc2)cc1	-1.8	-2.0	-1.0	7.3	-1.0	0.8	nt	nt
CC(Sc1nnnn1-c1ccccc1)C(=O)Nc1ccc(N2CCN(C)CC2)cc1 (stereo not drawn)	nt	-1.7	4.3	-1.8	2.1	nt	nt	nt
Cc1cc(-c2nnc(SCCC(=O)Nc3ccccc3)o2)no1	nt	-3.7	-2.9	-2.0	-0.8	nt	nt	nt
O=C(CC1(CC(=O)N2CCOCC2)CCCC1)Nc1ccccc1	nt	nt	nt	10.8	-0.9	nt	nt	nt
O=C(N/N=C/c1cc(Cl)cc([N+](=O)[O-])c1O)c1cccc(S(=O)(=O)N2CCOCC2)c1	nt	nt	nt	0.4	-1.9	nt	nt	nt
COC(=O)N(C)C[C@H]1OCc2cnnn2CCCC(=O)N([C@H](C)CO)C[C@H]1C	nt	nt	nt	-9.6	-0.7	nt	nt	nt
N=C1SCC(=O)N1c1ncc(Cc2ccccc2Cl)s1	2.6	-4.7	-3.3	-2.9	-0.1	137.4*	5.0	169.9*
C[C@@H]1CN([C@@H](C)CO)S(=O)(=O)c2ccc(Br)cc2O[C@@H]1CN(C)C(=O)NC1CCCCC1	nt	nt	nt	-3.9	-1.3	nt	nt	nt
CC(C)c1ccc(S(=O)(=O)N2CCCCC2)cc1	-0.1	-1.9	-0.7	7.7	-0.2	14.6*	-0.7	14.6*
Cc1cc(S(=O)(=O)N2CCCCCC2)c(Cl)cc1Cl	-0.4	-2.3	-3.0	-9.1	0.3	25.9*	-2.3	26.7*
CN(c1ccccc1)S(=O)(=O)c1cc(Cl)ccc1Cl	-2.0	-3.3	-2.5	11.5	-0.3	48.8*	-3.2	66.6*
CC(=O)Nc1ccc(NC(=O)C(C)NC(C)c2cccc3ccccc23)cc1 (stereo not drawn)	nt	-3.8	-1.2	-3.7	-0.5	nt	nt	nt
COc1ccc(N2CCN(C(=O)CCCn3c(=O)c4cccn4c4cccnc43)CC2)cc1	nt	-2.4	0.5	0.9	-2.1	nt	nt	nt
C=CCN1C(=O)/C(=C/c2ccc(OC(C)=O)c(OCC)c2[N+](=O)[O-])SC1=S	18.5	-1.9	0.7	58.8*	46.1	12.2*	19.2*	7.0
COc1ccccc1-c1ccc(/C=C2\C=CC(=O)O2)o1	17.3	5.4*	4.9	-127.2	119.3*	13.7*	21.2*	12.7*
